System: MS2 coat protein
Assay: apparent Kd, MS2 coat protein; higher = weaker binding; RNA-MaP array; FMN 200 µM where present
Method in brief: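 Apparent Kd: the median of filtered binding-curve fits from single clusters. Designs were transcribed on Illumina sequencing-chip clusters by stalled E. coli RNA polymerase and titrated with SNAP-549-labelled MS2 coat protein from 0.7 or 1.5 nM, doubling to 3 µM, in 100 mM Tris-HCl pH 7.5, 80 mM KCl, 4 mM MgCl2, BSA, DTT, yeast tRNA and Tween-20. Each series ran without and then with constant ligand, and green signal was normalised to red-channel RNA signal and control-cluster median Fmax.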

[1] = designed as: OFF switch for flavin mononucleotide, no ligand
[2] = ligand present: flavin mononucleotide, designed as: OFF switch for flavin mononucleotide
[3] = designed as: ON switch for flavin mononucleotide, no ligand
[4] = ligand present: flavin mononucleotide, designed as: ON switch for flavin mononucleotide

## UCUAUGAAGAUUCGUCAAUACAGUUAGGAUAUGAGAUACAUGAGGAUCACCCAUGUGCAUGUGGAUUAGAAGGAACAAUUAUCU
[1]
  apparent Kd: 33.2 nM
[2]
  apparent Kd: 30.8 nM

## AUGCCGUGCAGAGCGCGACGGCGAACAUGAGGAUCACCCAUGUAGGAUAUACUACACAAAGUGUAGUAGAAGGACGUGCGGCAC
[1]
  apparent Kd: 20.9 nM
[2]
  apparent Kd: 30.8 nM

## UCCAAAUCGUAGAAGGGUGACAUGAGGAUCACCCAUGUGCAGCAACCGUGAACGGCCAUGCUGCCACAGGAUAUACGAUGGAGU
[3]
  apparent Kd: 14.1 nM
[4]
  apparent Kd: 29.8 nM

## AUCAGCUCGUCAGGAUAUACGUCACUGCGUCAGCAGUGUGGUAAGAUCACAUGAGGAUCACCCAUGUAGAAGGGCCGAGCUGAU
[1]
  apparent Kd: 12.2 nM
[2]
  apparent Kd: 184 nM

## AAAUCAGUAGGAUAUACGAUUUUAUGCUAGAUAGAGGAGCCACAUGAGGAUCACCCAUGUAGAAGGACUAGAUA
[1]
  apparent Kd: 17.1 nM
[2]
  apparent Kd: 19.9 nM

## CGUGUCAUCGAGAAGGCCUCAACAUGAGGAUCACCCAUGUUGUAAUAUGGGAGGAUAUCGAUGAUACAGCUACGUUUCGUAGCU
[3]
  apparent Kd: 18.8 nM
[4]
  apparent Kd: 5.8 nM

## GGGUACAUCGGAGGAUAUCAUGUAAAGACAUGAGGAUCACCCAUGUCGAUGGAGACAUCGGAGAUUGAGAAGGCCGAUGUACCG
[3]
  apparent Kd: 26.4 nM
[4]
  apparent Kd: 6.19 nM

## ACAUGAGGAUCACCCAUGUUUUCAGGGACUUCAAUUAUUUGUAGAAGGAUGUUUACUUGUUAGUCAUAGGAUAUACAAUUAAAU
[1]
  apparent Kd: 12.2 nM
[2]
  apparent Kd: 12.9 nM

## AACAGUACAGGAUAUACAUGAGGAUCACCCAUGUGAGAAUUAAGUGGCAUACCACAAAGUAGAAGGGUACUGGA
[1]
  apparent Kd: 29.7 nM
[2]
  apparent Kd: 202 nM

## GUGCCAUAUGAGAAGGCGAUCAUGAAACAUGAUCGAGGAUAUCAUGAAAACAUGAGGAUCACCCAUGUAUGGGUAUUAAGGUAC
[3]
  apparent Kd: 64.3 nM
[4]
  apparent Kd: 28.9 nM

## UGGUACUAGGGAGGAUAUGGGAAGAUACAUGAGGAUCACCCAUGUUUAAGAAUCCCGAGAGGCAACUAGAAGGCCCUAGUACCU
[3]
  apparent Kd: 8.08 nM
[4]
  apparent Kd: 6.96 nM

## CAGUAAGUAUUGCGAGGGUAGGAGCAGGAUAUCCCAUUGGCCCUCACAUGAGGAUCACCCAUGUGGGAGAAGGGCUAUUACGUC
[1]
  apparent Kd: 9.11 nM
[2]
  apparent Kd: 22.5 nM

## GCUUCCCAUGUGAGGAUAUGUAGGGUUAACCCGAGGCAGAAGGCACAUGAGGAUCACCCAUGUUAAAACUUCUA
[1]
  apparent Kd: 29 nM
[2]
  apparent Kd: 60.6 nM

## GGCUAACAUGAGGAUCACCCAUGUCGCCAAAAUCGAGGAUAUGGGUGCCAGCUCGGGCAGCCAGAAGGCGACAAAA
[3]
  apparent Kd: 225 nM
[4]
  apparent Kd: 33.1 nM

## ACAUGAGGAUCACCCAUGUAUACAUAGGAUAUUGAGGAUCAGGGAUGUUUUACAGGAUAUGUCUACGAGAAGGAUGCAAGUACA
[3]
  apparent Kd: 33.5 nM
[4]
  apparent Kd: 28.6 nM

## AUCCUACAUGAGGAUCACCCAUGUGACGCCUCGAUAGGAUAUGCGUGUGCCUUGGCGCAUGCAGAAGGAUUGUAGC
[3]
  apparent Kd: 43.6 nM
[4]
  apparent Kd: 237 nM

## GAAUAGGACAGAGGAUAUACGUGCUAGAGAUACUAGCAAAAUUUCCUCACAUGAGGAUCACCCAUGUAGAAGGCUGUCCUAUCG
[1]
  apparent Kd: 18.5 nM
[2]
  apparent Kd: 394 nM

## ACAUGAGGAUCACCCAUGUUAUCAGGGACUUCAAUUAUUUGUAGAAGGCUGUUUUCUUGUUAGUCAGAGGAUAUACAAUUAAAU
[1]
  apparent Kd: 12.7 nM
[2]
  apparent Kd: 14.2 nM

## CGUGUCGUAUGAGGAUAUGGUCAGCUUUGCUGACCAGAAGGCAUGUCAAUAGACAUGAGGAUCACCCAUGUAGUAAAGACACGA
[3]
  apparent Kd: 378 nM
[4]
  apparent Kd: 40.6 nM

## UUGGACGUCGUAGGAUAUGUAGGAUUUUCCUACAUGAGGAUCACCCAUGUUGAAAUGGAAGAAGGACAGAAGGACGAUGUCCAU
[3]
  apparent Kd: 139 nM
[4]
  apparent Kd: 16.2 nM

## CUUCGUAUAGAGGAUAUAGGUUACUGCGGUAUCCUAGAAGGCUGUACAUGAGGAUCACCCAUGUACUUCAGAUC
[1]
  apparent Kd: 13.9 nM
[2]
  apparent Kd: 18.2 nM

## AGUGUGUGGCAGGAUAUUCCGGUCGUUGGUCGGGAAGAAGGGUCUACAUGAGGAUCACCCAUGUGACCGGUUGA
[1]
  apparent Kd: 25.6 nM
[2]
  apparent Kd: 25.6 nM

## AAGUCUGGACGAGGAUAUCAGCUGUAACUGGCGUCGACAUGAGGAUCACCCAUGUUGCUAUAGGGUGAGAAGGCGUUUGGGCAA
[3]
  apparent Kd: 47.7 nM
[4]
  apparent Kd: 28.8 nM

## CAUUAAUUGAUUAUUGUAUUUAUACAGGAUAUGUAACAUGAGGAUCACCCAUGUAUACAUGGGAAACAGAAGGGUAUAUAAAGA
[1]
  apparent Kd: 33.7 nM
[2]
  apparent Kd: 29.9 nM

## UAGGUGUGAGGAUAUGGUAAAGAUAAAAUGAUGAAAGAACUCCAGAAGGCACAUGAGGAUCACCCAUGUAGAUG
[1]
  apparent Kd: 29.2 nM
[2]
  apparent Kd: 54.9 nM

## GGAGAGGUAGGAUAUGGAGCUUAGAACAUGAGGAUCACCCAUGUAGGACCACAUGAUUUGCCAGAAGGACCAGUCC
[1]
  apparent Kd: 421 nM
[2]
  apparent Kd: 558 nM

## GAAAAGGUAGGAUAUACGAAAACAAAGGGUAGAAACAAAACACAUGAGGAUCACCCAUGUAGAAGGACCAAAAG
[1]
  apparent Kd: 36.4 nM
[2]
  apparent Kd: 233 nM

## AUUAUGAAUGCAGGAUAUGAUUAACAUGAGGAUCACCCAUGUGGUGUUGUGAGUAAGGAGAGUGAUCAGAAGGGCAUUUUUUUU
[3]
  apparent Kd: 593 nM
[4]
  apparent Kd: 585 nM

## AAAAAGGGAGGAUAUACAUGAGGAUCACCCAUGUAGCAGACGAAAAAGAGUCUGUAAUGUAGAAGGCCCAAAAA
[1]
  apparent Kd: 17.1 nM
[2]
  apparent Kd: 52.7 nM

## AUAUUAAUAUAGGAUAUCGAAUUUAUUAAUUAUCGAGAAGGAUAAACAUGAGGAUCACCCAUGUGGUAUCAUGG
[1]
  apparent Kd: 181 nM
[2]
  apparent Kd: 225 nM

## AGGAGGUCAGGAUAUGCAUGGCGGGACUUGCGUCGUGGCGUGCAGAAGGGACAUGAGGAUCACCCAUGUGGAGA
[1]
  apparent Kd: 86.1 nM
[2]
  apparent Kd: 220 nM

## UUAGAAUUGUUAGGAUAUUAAUUAUUUUUUAGUAUGAUCUACAUGAGGAUCACCCAUGUUAAAUAUAAGAAGGAACGUUAUAUU
[1]
  apparent Kd: 63.6 nM
[2]
  apparent Kd: 63.6 nM

## UUGGACGUCGUAGGAUAUGUAGGAUAUUCCUACAUGAGGAUCACCCAUGUUGACACGGAAGAAGGACAGAAGGACGAUGUCCAU
[3]
  apparent Kd: 11.6 nM
[4]
  apparent Kd: 4.23 nM

## GAUAGGACAGAGAAGGACGUAGCUAGAGAUACUAGCAUAAGAACCUUUACAUGAGGAUCACCCAUGUAGGAUAUCUGUCCUAUC
[1]
  apparent Kd: 5.88 nM
[2]
  apparent Kd: 6.89 nM

## UGCAUGCUAGGAUAUACGGGACAUUAGGGUUUGUCGUGUGGACAUGAGGAUCACCCAUGUAGAAGGAGCGUGCU
[1]
  apparent Kd: 49.5 nM
[2]
  apparent Kd: 207 nM

## AGGGCGGGAGGAUAUCCAAUAUAUGACAUGAGGAUCACCCAUGUUUCCACUCGUACCUCCGGAGAAGGCCCGCCCA
[1]
  apparent Kd: 24.4 nM
[2]
  apparent Kd: 22.3 nM

## UGUCGGAGCAGAGGAUAUUACAUGAGGAUCACCCAUGUAAUAAAUGGAAGCUGGAAACAGCAAUGUAAGAAGGCUGCUCCGACA
[1]
  apparent Kd: 17.4 nM
[2]
  apparent Kd: 47.9 nM

## UCGCUCCGUGUAGGAUAUCGCCGUUCUACUCGGCGAGAAGGACAUGAGGAUCACCCAUGUAUGUUAUUAUCACGUGUGGCGCGC
[1]
  apparent Kd: 18.5 nM
[2]
  apparent Kd: 29.5 nM

## AGGAGAAAUGUAGGAUAUGUAUAUAUAUAUGGGCAAAGCGCAUAUAUAUAUACAGAAGGACAUGAGGAUCACCCAUGUUUCCCU
[1]
  apparent Kd: 11.4 nM
[2]
  apparent Kd: 13.5 nM

## UGUGUGAGACAGGAUAUGCCGGUUGUGUUACUGGUAGAAGGGUCUACAUGAGGAUCACCCAUGUGGCCGGCCGG
[1]
  apparent Kd: 152 nM
[2]
  apparent Kd: 154 nM

## AAUCCACAUGAGGAUCACCCAUGUGAGGAUAUGAUACUAUGUACUUCGGUACAUAGUAUCAGAAGGCAUAUGAA
[1]
  apparent Kd: 25.3 nM
[2]
  apparent Kd: 30.4 nM

## GUCCUCUUGACAUGAGGAUCACCCAUGUAUUAUUUGUUAACUGAGGAUAUACUCUUAUUUUUUAUGUAGAAGGCAGAUUUGUUC
[1]
  apparent Kd: 40.9 nM
[2]
  apparent Kd: 52.5 nM

## AAACAUGUCCGAGGAUAUCUGGAAACAUUUUCAAGAGAAGGCGGACAUGAGGAUCACCCAUGUCUCACCUCAUCAAAUCCAAGU
[1]
  apparent Kd: 8.24 nM
[2]
  apparent Kd: 30.2 nM

## GGUACUCAAAGAGUACUUGGUCGAACAUGAGGAUCACCCAUGUAGGAUAUGCUAAGCAAGAAGUAGCAGAAGGACAUGUGCAGC
[1]
  apparent Kd: 14.8 nM
[2]
  apparent Kd: 56.5 nM

## GCGUCAGAAUUAAUUGUGACAUACAGAAGGCAAAAUUAAGGAUAAGACAUGAGGAUCACCCAUGUUGAGGAUAUGUAGUGACGC
[1]
  apparent Kd: 8.7 nM
[2]
  apparent Kd: 7.57 nM

## ACUACAUGAGGAUCACCCAUGUGAAUAAUAAAAGUAACAAGCAGAAGGUGACCUCGUCUCCUGGUCAAGGAUAUGCAAGAAAGA
[3]
  apparent Kd: 267 nM
[4]
  apparent Kd: 33.7 nM

## UGGUACUAGGGAGGAUAUGGGAAGAUACAUGAGGAUCACCCAUGUUUAAGAAUGCAGAGAGGCAACUAGAAGGCCCUAGUACCU
[3]
  apparent Kd: 324 nM
[4]
  apparent Kd: 18.7 nM

## CAGUACUGAGGAUAUACAUGAGGAUCACCCAUGUGUUCGAUACUAGUGAGGUCGAUUAGUAGAAGGCAGUACUG
[1]
  apparent Kd: 21.3 nM
[2]
  apparent Kd: 248 nM

— the EternaBench riboswitch data
